According to ChEMBL document CHEMBL5058577, “EUbOPEN Chemogenomics Library 2 (Multiplex)” (2022):

System: HEK-293T
Experiment: Multiplex assay against HEK293T
Assay type: toxicity, cell-based
Details: human
Method in brief: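 Compound was added to live cells that had been stained at seeding with Hoechst33342, BioTracker Green Microtubule Cytoskeleton Dye, MitoTracker Red and Annexin V Alexa Fluor 680, and imaging followed on a CQ1 microscope at 37°C and 5% CO2. CellPathfinder machine-learning gating divided cells into Hoechst high-intensity objects or normal cells, normal cells into healthy, pyknosed or fragmented nuclei, and pyknosed cells into mitotic or apoptotic. Tubulin, mitochondrial-mass and membrane-permeability phenotypes are per cents of healthy-nucleus cells.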

[1] = 12 h, 1 µM, compound concentration 1 uM, replicate 1
[2] = 12 h, 1 µM, compound concentration 1 uM, replicate 2
[3] = 12 h, 10 µM, compound concentration 10 uM, replicate 1
[4] = 12 h, 10 µM, compound concentration 10 uM, replicate 2
[5] = 24 h, 1 µM, compound concentration 1 uM, replicate 1
[6] = 24 h, 1 µM, compound concentration 1 uM, replicate 2
[7] = 24 h, 10 µM, compound concentration 10 uM, replicate 1
[8] = 24 h, 10 µM, compound concentration 10 uM, replicate 2
[9] = 48 h, 1 µM, compound concentration 1 uM, replicate 1
[10] = 48 h, 1 µM, compound concentration 1 uM, replicate 2
[11] = 48 h, 10 µM, compound concentration 10 uM, replicate 1
[12] = 48 h, 10 µM, compound concentration 10 uM, replicate 2

COC[C@@H](c1ccc(C(F)(F)F)cc1)N1CCN(C2(C)CCN(C(=O)c3c(C)ncnc3C)CC2)C[C@@H]1C.O=C(O)/C=C\C(=O)O [VICRIVIROC MALEATE]
Population Apoptotic (%) [1]: 46% | Population Fragmented Nuclei (%) [1]: 7% | Population Healthy Nuclei (%) [1]: 80% | Population Hoechst High Intensity Objects (%) [1]: 9% | Population Membrane Permeable-Phenotype (%) [1]: 0% | Population Mitochondria Different-Phenotype (%) [1]: 47% | Population Mitotic Cells (%) [1]: 53% | Population Normal (%) [1]: 90% | Population Pyknosed Nuclei (%) [1]: 12% | Population Tubulin-Different-Phenotype (%) [1]: 27% | Total Cell Count [1]: 406 | Population Apoptotic (%) [2]: 45% | Population Hoechst High Intensity Objects (%) [2]: 5% | Population Mitochondria Different-Phenotype (%) [2]: 51% | Population Mitotic Cells (%) [2]: 54% | Population Normal (%) [2]: 94% | Population Pyknosed Nuclei (%) [2]: 11% | Population Tubulin-Different-Phenotype (%) [2]: 17% | Total Cell Count [2]: 387 | Population Apoptotic (%) [3]: 44% | Population Fragmented Nuclei (%) [3]: 6% | Population Healthy Nuclei (%) [3]: 75% | Population Hoechst High Intensity Objects (%) [3]: 8% | Population Membrane Permeable-Phenotype (%) [3]: 0% | Population Mitochondria Different-Phenotype (%) [3]: 63% | Population Mitotic Cells (%) [3]: 55% | Population Normal (%) [3]: 91% | Population Pyknosed Nuclei (%) [3]: 18% | Population Tubulin-Different-Phenotype (%) [3]: 57% | Total Cell Count [3]: 315 | Population Apoptotic (%) [4]: 62% | Population Fragmented Nuclei (%) [4]: 5% | Population Healthy Nuclei (%) [4]: 72% | Population Hoechst High Intensity Objects (%) [4]: 16% | Population Mitochondria Different-Phenotype (%) [4]: 78% | Population Mitotic Cells (%) [4]: 37% | Population Normal (%) [4]: 83% | Population Pyknosed Nuclei (%) [4]: 21% | Population Tubulin-Different-Phenotype (%) [4]: 51% | Total Cell Count [4]: 265 | Population Apoptotic (%) [5]: 30% | Population Fragmented Nuclei (%) [5]: 9% | Population Healthy Nuclei (%) [5]: 79% | Population Hoechst High Intensity Objects (%) [5]: 6% | Population Membrane Permeable-Phenotype (%) [5]: 0% | Population Mitochondria Different-Phenotype (%) [5]: 24% | Population Mitotic Cells (%) [5]: 69% | Population Normal (%) [5]: 93% | Population Pyknosed Nuclei (%) [5]: 10% | Population Tubulin-Different-Phenotype (%) [5]: 21% | Total Cell Count [5]: 564 | Population Apoptotic (%) [6]: 31% | Population Healthy Nuclei (%) [6]: 82% | Population Hoechst High Intensity Objects (%) [6]: 5% | Population Membrane Permeable-Phenotype (%) [6]: 1% | Population Mitotic Cells (%) [6]: 68% | Population Normal (%) [6]: 94% | Population Pyknosed Nuclei (%) [6]: 8% | Population Tubulin-Different-Phenotype (%) [6]: 11% | Total Cell Count [6]: 515 | Population Apoptotic (%) [7]: 34% | Population Fragmented Nuclei (%) [7]: 6% | Population Healthy Nuclei (%) [7]: 80% | Population Hoechst High Intensity Objects (%) [7]: 6% | Population Membrane Permeable-Phenotype (%) [7]: 0% | Population Mitochondria Different-Phenotype (%) [7]: 53% | Population Mitotic Cells (%) [7]: 66% | Population Normal (%) [7]: 93% | Population Pyknosed Nuclei (%) [7]: 13% | Population Tubulin-Different-Phenotype (%) [7]: 49% | Total Cell Count [7]: 406 | Population Apoptotic (%) [8]: 60% | Population Fragmented Nuclei (%) [8]: 10% | Population Healthy Nuclei (%) [8]: 77% | Population Hoechst High Intensity Objects (%) [8]: 16% | Population Mitochondria Different-Phenotype (%) [8]: 70% | Population Mitotic Cells (%) [8]: 39% | Population Normal (%) [8]: 83% | Population Pyknosed Nuclei (%) [8]: 12% | Population Tubulin-Different-Phenotype (%) [8]: 39% | Total Cell Count [8]: 310 | Population Apoptotic (%) [9]: 21% | Population Fragmented Nuclei (%) [9]: 11% | Population Healthy Nuclei (%) [9]: 80% | Population Hoechst High Intensity Objects (%) [9]: 2% | Population Membrane Permeable-Phenotype (%) [9]: 1% | Population Mitochondria Different-Phenotype (%) [9]: 13% | Population Mitotic Cells (%) [9]: 78% | Population Normal (%) [9]: 97% | Population Pyknosed Nuclei (%) [9]: 7% | Population Tubulin-Different-Phenotype (%) [9]: 12% | Total Cell Count [9]: 930 | Population Apoptotic (%) [10]: 34% | Population Fragmented Nuclei (%) [10]: 13% | Population Healthy Nuclei (%) [10]: 81% | Population Mitochondria Different-Phenotype (%) [10]: 11% | Population Mitotic Cells (%) [10]: 65% | Population Pyknosed Nuclei (%) [10]: 5% | Population Tubulin-Different-Phenotype (%) [10]: 8% | Total Cell Count [10]: 751 | Population Apoptotic (%) [11]: 38% | Population Fragmented Nuclei (%) [11]: 12% | Population Healthy Nuclei (%) [11]: 75% | Population Hoechst High Intensity Objects (%) [11]: 4% | Population Membrane Permeable-Phenotype (%) [11]: 0% | Population Mitochondria Different-Phenotype (%) [11]: 49% | Population Mitotic Cells (%) [11]: 61% | Population Normal (%) [11]: 95% | Population Pyknosed Nuclei (%) [11]: 11% | Population Tubulin-Different-Phenotype (%) [11]: 35% | Total Cell Count [11]: 559 | Population Apoptotic (%) [12]: 53% | Population Fragmented Nuclei (%) [12]: 14% | Population Healthy Nuclei (%) [12]: 70% | Population Hoechst High Intensity Objects (%) [12]: 11% | Population Mitochondria Different-Phenotype (%) [12]: 50% | Population Mitotic Cells (%) [12]: 46% | Population Normal (%) [12]: 88% | Population Pyknosed Nuclei (%) [12]: 15% | Population Tubulin-Different-Phenotype (%) [12]: 38% | Total Cell Count [12]: 394
